Calls of active or inactive are those of the source.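 How the source made its calls, unless noted: active means current rise at least 3 SD above the untreated control mean in each of two repeat wells; inactive means the rest.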
target: Potassium voltage-gated channel subfamily KQT member 1 (Homo sapiens) (UniProt P51787); experiment: KCNQ1 activators by electrophysiology – IonWorks patch clamp, KCNQ1-CHO cells, orthogonal assay for KCNQ1 potentiator project, confirmation (AID 493184); conditions: automated patch clamp current, at 10 µM
In short: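 Material: KCNQ1-expressing CHO cells; doses: 10 µM final, single point; probe or stimulus: voltage step from -90 mV holding to +40 mV, 2,000 ms; signal: automated voltage clamp, amphotericin B perforated patch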

Chain of Potassium voltage-gated channel subfamily KQT member 1 (Homo sapiens) (P51787 whole entry, looked up): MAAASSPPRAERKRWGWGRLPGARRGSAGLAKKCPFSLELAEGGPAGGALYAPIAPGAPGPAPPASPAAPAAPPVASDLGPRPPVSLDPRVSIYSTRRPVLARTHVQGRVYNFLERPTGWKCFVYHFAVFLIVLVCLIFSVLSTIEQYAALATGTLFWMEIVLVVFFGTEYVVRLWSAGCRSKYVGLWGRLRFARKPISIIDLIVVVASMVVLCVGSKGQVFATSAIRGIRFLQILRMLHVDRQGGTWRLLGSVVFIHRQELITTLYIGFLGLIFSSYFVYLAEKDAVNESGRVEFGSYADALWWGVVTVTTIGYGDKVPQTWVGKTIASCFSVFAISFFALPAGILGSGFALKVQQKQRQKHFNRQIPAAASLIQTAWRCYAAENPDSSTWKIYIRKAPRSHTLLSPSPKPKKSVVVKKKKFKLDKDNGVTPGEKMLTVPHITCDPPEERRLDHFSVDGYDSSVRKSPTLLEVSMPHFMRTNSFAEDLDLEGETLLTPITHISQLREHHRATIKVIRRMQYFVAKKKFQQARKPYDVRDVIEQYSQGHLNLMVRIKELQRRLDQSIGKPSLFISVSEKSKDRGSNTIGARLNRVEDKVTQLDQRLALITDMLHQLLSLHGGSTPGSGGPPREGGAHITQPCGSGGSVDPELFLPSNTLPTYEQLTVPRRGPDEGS

outcome, inactive:
CCOc1ccccc1NC1=C(Cl)C(=O)N(c2ccccc2)C1=O
C=CCNC(=S)NNC(=O)COc1c(Cl)cc(Cl)cc1Cl
CC(C)COc1ccc(-c2nn(-c3ccccc3)cc2/C=C2/SC(=S)N(CC(=O)O)C2=O)cc1
Cc1ccc(C(=O)C2=C(O)C(=O)N(CCCN3CCOCC3)C23C(=O)N(C)c2ccccc23)o1 (configuration not stated)
Cc1ccc(C(=O)CC(=O)c2ccc(C)cc2O)cc1
O=[N+]([O-])c1ccc(C(O)C(CO)NC(=S)Nc2ccccc2)cc1 (configuration not stated)
CSc1cccc(NC(=O)CN2C(=O)c3ccccc3S2(=O)=O)c1
O=C(CCSc1ccccc1)Nc1ccc(S(=O)(=O)Nc2ncccn2)cc1
Cc1cccc(N(CC(=O)NC2CCCC2)C(=O)c2csnn2)c1C
CCc1ccc(NC(=O)C2CCN(C(=O)[C@@H]3Cc4ccccc4CN3)CC2)cc1
S=c1[nH]c2ccccc2c2ccccc12
Cc1cc(N2CCOCC2)nc(SCC(=O)c2ccc(Cl)cc2)n1
Cn1c(N/N=C/c2cccs2)cc(=O)n(C)c1=O
COC(=O)c1ccc(CNC(=O)CSc2nc3sc(C)c(C)c3c(=O)n2C)o1
COC(=O)C1CCN(C(=O)Nc2ccc(OC)cc2)CC1
COCC(=O)NC1CC2CCC(C1)N2C(=S)Nc1ccccc1C(=O)OC (configuration not stated)
CN(C)CCCNc1cc(-c2ccccc2)nc2cc(-c3cccc(F)c3)nn12
CC(=O)n1cc(N(C(=O)CCl)c2ccc(C)cc2)c2ccccc21
CC(C)(C)c1ccc(CN2N=Nc3ccccc3S2(=O)=O)cc1
CCCCNC(=O)CNC(=O)c1nn(-c2ccc(OC)cc2OC)c(=O)c2ccccc12
N=C1/C(=C\c2ccc(-c3cccc(Cl)c3)o2)C(=O)N=C2SC=C(c3ccccc3)N12
CN(Cc1cccnc1)C(=O)Cc1ccc(NS(=O)(=O)c2cccc(C(F)(F)F)c2)cc1

target: Potassium voltage-gated channel subfamily E member 1 (Homo sapiens) + Potassium voltage-gated channel subfamily KQT member 1 (Homo sapiens) (UniProt P15382+P51787); experiment: KCNQ1-E1 channel activation – thallium flux, CHO-K1 KCNQ1/E1 cells, selectivity assay for KCNQ1 potentiator project, confirmation (AID 493186;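 active means mean duplicate activation above the buffer control mean plus 5 SD of those controls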); conditions: FluxOR thallium flux, at 10 µM
In short: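 Test system: CHO-K1 cells with KCNQ1/E1. Times: 90-min dye loading then 20-min compound exposure, both at room temperature. Measured by: kinetic FluxOR thallium-flux fluorescence, 10 s baseline plus 110 s after stimulus. Repeats: duplicate wells per compound.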

Chain of Potassium voltage-gated channel subfamily E member 1 (Homo sapiens) + Potassium voltage-gated channel subfamily KQT member 1 (Homo sapiens) (P51787 whole entry, looked up): as the sequence (P51787 whole entry, looked up) above

outcome, inactive:
Oc1c(N=NC(=S)Nc2ccccc2F)c2ccccc2n1Cc1cccc(Cl)c1
COC(=O)[C@H](C)NC(=O)Nc1cc(Cl)ccc1C
C=CCNC(=S)NNC(=O)COc1c(Cl)cc(Cl)cc1Cl
Cc1ccc(C(=O)C2=C(O)C(=O)N(CCCN3CCOCC3)C23C(=O)N(C)c2ccccc23)o1 (configuration not stated)
Cc1ccc(C(=O)CC(=O)c2ccc(C)cc2O)cc1
